Only some compounds are listed: those with a hit (about 3.3% of all), similar ones and a draw of the others.
STAT3 activator = STAT3 signaling activation | U3A cells, IL-6 STAT3-luciferase reporter, luminescence; 100% = signal with IL-6 EC80 alone | activation (% of control), % at 5.6 µM | actives 0.91% (n = 190,000);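 active means activation above the screen-wide mean of compound activation plus 3 SD, cut at about 130% in these data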;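 further: 0% = background luminescence of wells with medium and substrate only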
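System – human U3A cells carrying STAT3-luciferase construct · Probe or stimulus – Interleukin-6, 33 ng/mL · Schedule – compound 1 h, then IL-6 6 h at 37 °C · Signal – luminescence from STAT3-driven luciferase reporter · Evaluation – percent of IL-6-only median luminescence · Benchmarks – IL-6-only high control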
FXN GAA850 act = increases GAA850 frataxin promoter reporter activity | activation, % at 6 µM | AID 540364 | actives 0.56% (n = 360,000) | HEK293 lucGAA850 FXN promoter luciferase reporter, 24 h; percent of 10 µM SAHA response;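 active means activation above the average of all compounds screened plus 3 SD, cutoff fixed separately per campaign, cut at about 7.5% in these data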;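 further: 0% = DMSO wells and 100% = 10 µM SAHA wells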
AHR act = human AHR activation | actives 2.5% (n = 320,000) | P35869 | AHR-responsive luciferase reporter cells, luminescence | activation, % at 5 µM; in the data active means activation above about 47%;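 further: 0% = vehicle wells and 100% = reference agonist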
ABCB6 inh MLPCN = human ABCB6 transporter inhibition. Q9NP58. K562-ABCB6 porphyrin accumulation, flow cytometry, 1 h; active compounds read low. fluorescence ratio to DMSO, % at 10 µM. actives 0.19% (n = 360,000);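 active means fluorescence ratio to DMSO below 75%, the collection mean minus 3 SD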;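 further: signal is porphyrin accumulated inside mitochondria; 100% equals median channel fluorescence of DMSO control wells; lower ratio means ABCB6 inhibition with less porphyrin fluorescence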
AHR act confirm = human AHR activation, confirmation. shares compounds with AHR act. human cells, AHR-responsive luciferase reporter, luminescence. activation, % at 9 µM. actives 87% (n = 2,300). AID 2845; in the data active means activation above about 49%;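 further: HepG2 hepatoma cells carrying a DRE-driven firefly luciferase reporter; 0% = vehicle wells and 100% = reference agonist wells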
PXR counter = counter-screen for AHR activators: human PXR activators; shares compounds with AHR act; cell-based PXR reporter, luciferase luminescence; activation, % at 11.6 µM; actives 88% (n = 2,300); AID 434939; in the data active means activation above about 11%;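 further: human hepatoma DPX-2 cells expressing full-length human PXR; 0% = DMSO and 100% = reference agonist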
Target sequence (O75469 whole entry, looked up): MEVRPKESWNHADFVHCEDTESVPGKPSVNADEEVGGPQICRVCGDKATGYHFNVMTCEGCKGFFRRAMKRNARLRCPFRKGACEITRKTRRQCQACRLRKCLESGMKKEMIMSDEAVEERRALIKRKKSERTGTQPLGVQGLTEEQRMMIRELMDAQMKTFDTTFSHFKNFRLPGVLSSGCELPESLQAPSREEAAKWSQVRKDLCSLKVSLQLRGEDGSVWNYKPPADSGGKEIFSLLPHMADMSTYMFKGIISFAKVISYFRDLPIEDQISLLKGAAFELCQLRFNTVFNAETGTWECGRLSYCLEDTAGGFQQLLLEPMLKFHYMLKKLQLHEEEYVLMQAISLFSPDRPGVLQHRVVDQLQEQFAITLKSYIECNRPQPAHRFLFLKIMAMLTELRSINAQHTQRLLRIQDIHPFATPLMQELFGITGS
Starred values were filed as active, the others as inactive; x = not tested or not shown.

SMILES	STAT3 activator	FXN GAA850 act	AHR act	ABCB6 inh MLPCN	AHR act confirm	PXR counter
O=C(Nc1ccc2c(c1)OCO2)c1ccc2c(c1)OCO2	70	2	91*	103	19	18*
C[C@H](NC(=O)[C@@H]1CSC2c3ccccc3C(=O)N21)C(=O)NCCc1ccc(F)cc1 (stereo partly drawn)	x	0	96*	95	104*	55*
O=C(Nc1ccccc1C(=O)N/N=C/c1ccco1)c1ccccc1	98	-2	127*	97	151*	18*
COc1ccccc1NC(=O)CSc1ccc2nnc(-c3ccncc3)n2n1	100	-1	27	102	x	x
CCNC(=O)C1(C)CCN(Cc2ccc(-c3ccccc3)cc2)C1 (stereo not drawn)	x	-1	x	97	x	x
COc1ccc(Cl)cc1Nc1nc(-c2sc(NC(=O)c3ccco3)nc2C)cs1	92	0	106*	100	75*	21*
O=C1c2ccccc2C(=O)N1CCCN1C(=O)c2ccccc2C1=O	x	-1	x	100	x	x
Cc1cccc(C)c1OCC(=O)NNC(=O)Nc1ccc(Cl)cc1	95	0	1	98	x	x
N#Cc1ccc(C23OCCN2CCn2c3c3ccccc3[n+]2[O-])cc1 (stereo not drawn)	x	-1	112*	102	122*	46*
COC(=O)c1cc(C(=O)Nc2nnc(C3CC3)s2)cc([N+](=O)[O-])c1	100	0	81*	99	83*	x
C=CCn1c(O)c(N=Nc2ccccc2O)c2ccccc21	x	1	82*	676	87*	33*
Cc1ccc2nc(NCc3ccccc3)[nH]c2c1	105	0	84*	102	55*	208*
Cc1ccc(-n2ncc3ccccc3c2=O)cc1Cl	91	2	8	102	x	x
COc1ccc(/C=C(\NC(=O)c2ccccc2)C(=O)NCCC(=O)O)cc1	102	1	1	100	x	x
O=C(O)Cn1nc(-c2ccccc2)cc1-c1ccccc1	x	0	7	93	x	x
O=c1c2ccccc2nc(-c2ccoc2)n1CCc1ccccc1	76	1	125*	100	102*	41*
CCCN(CCC)CCCNC(=O)c1nn(-c2cccc(OC)c2)c(=O)c2ccccc12	99	-2	1	100	x	x
O=C(CNc1ccc2ccccc2c1)N/N=C/c1ccc([N+](=O)[O-])o1	100	2	126*	98	63*	11*
COc1ccccc1C1CC(c2cccs2)=NN1C(=O)CCC(=O)O (stereo not drawn)	x	0	6	102	x	x
CCCCC(=O)Nc1cc(OC)c(NC(=S)Nc2ccc(OC)cc2)cc1OC	x	0	x	96	x	x
COc1ccc(N(CCCN2C(=O)c3cccc4cccc(c34)C2=O)C(=O)c2cccs2)cc1	119	3	100*	98	140*	93*
O=C(C[n+]1cc(Br)cc2ccccc21)c1ccccc1	x	2	93*	186	96*	103*
Cn1nc(C(=O)Nc2nc3ccccc3[nH]2)c2ccccc2c1=O	96	2	98*	105	73*	19*
Cn1ccnc1C(O)(c1ccccc1)c1ccccc1	x	4	3	100	x	x
O=C(Nc1ccc(Br)cc1)c1ccc(Br)c(S(=O)(=O)Nc2cccnc2)c1	100	-2	98*	103	56*	6
SMILES	STAT3 activator	FXN GAA850 act	AHR act	ABCB6 inh MLPCN	AHR act confirm	PXR counter
OCCC1CN(C2CCSCC2)CCN1C1CCCC1 (stereo not drawn)	94	1	-2	104	x	x
COCCN1C(=O)C(=O)/C(=C(/O)c2ccc(S(=O)(=O)N3CCCCC3)cc2)C1c1ccc(OC)cc1 (stereo not drawn)	x	2	-1	94	x	x
COc1ccc(Nc2ccnc(Nc3ccc(OC)cc3)n2)cc1	78	1	83*	92	62*	37*
O=C(Nc1ccc(F)cc1F)c1cncc(Br)c1	82	1	38	94	x	x
c1ccc(-c2noc(-c3ccc4c(c3)OCO4)n2)cc1	46	6	87*	91	16	10
CC(=O)c1ccccc1Oc1nc(CN2CCOCC2)nc2scc(-c3cccs3)c12	103	0	5	95	x	x
CN(C)c1ccc(CNC(=O)C2(C)Cc3c(-c4cccc(C(F)(F)F)c4)ccnc3O2)cc1 (stereo not drawn)	x	-1	x	101	x	x
CCOc1ccc(S(=O)(=O)NCCC(=O)N2CC(C)OC(C)C2)cc1 (stereo not drawn)	x	0	2	98	x	x
